The text below walks through data of ChEMBL document CHEMBL3860103, “Antibacterial and Antibiofilm Activity of Cationic Small Molecules with Spatial Positioning of Hydrophobicity: An in Vitro and in Vivo Evaluation” (J Med Chem, 2016).

A short description of series [1]: Induction of hemolysis in human RBC incubated for 1 hr. Format: cell-based, Erythrocyte. To be noted: red blood cells. An outline of the steps: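 Washed human RBCs from heparinized blood, 5 vol% in PBS, mixed 3:1 with serially diluted compounds; 1 h at 37 °C. Centrifuged; supernatant A540 read. Hemolysis % = (A−A0)/(Atotal−A0)×100, with water as 0% and 0.1 vol% Triton X-100 as full lysis.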

The test system of series [2] is Staphylococcus aureus. The series is described as follows: Antibacterial activity against Staphylococcus aureus incubated for 24 hrs. Format: functional. An outline of the steps: (§1)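 Broth microdilution: 6 h cultures diluted to ~10^5 CFU/mL in medium; compounds 2-fold serially diluted in water, mixed 1:3 with bacterial suspension. Incubated 24 h, 37 °C; OD600 read. MIC = concentration with OD similar to medium-only control. Triplicate wells, experiments repeated at least twice.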

Series [3] relates to Staphylococcus aureus. The series is described as follows: Antibacterial activity against methicillin-resistant Staphylococcus aureus incubated for 24 hrs. Format: functional. An outline of the steps: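 MRSA (ATCC 33591) from a 6 h culture (~10^9 CFU/mL), diluted to ~10^5 CFU/mL in medium. Compounds in water, 2-fold serial dilutions, combined with the bacteria at 1:3 by volume and incubated 24 h at 37 °C. OD600 read. MIC is the lowest concentration whose OD matches the media-only control. Triplicate wells; experiments repeated at least twice.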

Series [4] concerns Escherichia coli. The series is described as follows: Antibacterial activity against Escherichia coli incubated for 24 hrs. The class given is functional. An outline of the steps: as §1
Series [5] has as its system Escherichia coli. The series is described as follows: Induction of biofilm disruption in Escherichia coli after 24 hrs by confocal laser-scanning microscopy. Format: functional. An outline of the steps: (§2)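 Biofilms grown on glass coverslips from ~10^5 CFU/mL: S. aureus in nutrient medium + 1% glucose + 1% NaCl, 24 h; E. coli in M9 + 0.5% glycerol + 0.02% casamino acid, 72 h; stationary, 37 °C. After PBS wash, treated 24 h at 37 °C with 32 µg/mL in the same medium; media-only control. Stained with SYTO 9 (5 µM), imaged by confocal microscopy.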

In series [6] the test system is Staphylococcus aureus. The series is described as follows: Induction of biofilm disruption in Staphylococcus aureus after 24 hrs by confocal laser-scanning microscopy. The class given is functional. An outline of the steps:
as §2

Series [7] in a line: Selectivity index, ratio of HC50 for induction of hemolysis in human RBC to MIC for Escherichia coli.
Series [8] relates to Staphylococcus aureus. The series is described as follows: Induction of membrane depolarization in Staphylococcus aureus at 32 ug/ml after 0 to 20 mins by […] dye based assay. Format: functional. An outline of the steps: (§3)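 Membrane-potential dye DiSC3(5) taken up by S. aureus or E. coli; depolarization followed as rise in dye fluorescence after adding compounds at 32 µg/mL.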

Series [9] concerns Escherichia coli. Briefly: Induction of membrane depolarization in Escherichia coli at 32 ug/ml after 0 to 20 mins by […] dye based assay. Format: functional. An outline of the steps: as §3
The test system of series [10] is Staphylococcus aureus. The series is described as follows: Induction of membrane permeabilization in Staphylococcus aureus at 32 ug/ml after 0 to 20 mins by propidium iodide dye based assay. Format: functional. An outline of the steps:
(§4)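 Membrane permeabilization of S. aureus or E. coli followed as increase in propidium iodide fluorescence after adding compounds at 32 µg/mL.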

The nature of series [11]: Selectivity index, ratio of HC50 for induction of hemolysis in human RBC to MIC for Staphylococcus aureus.
Series [12] deals with Escherichia coli. The series is described as follows: Induction of membrane permeabilization in Escherichia coli at 32 ug/ml after 0 to 20 mins by propidium iodide dye based assay. Format: functional. An outline of the steps: as §4
Series [13] has as its system Staphylococcus aureus. The series is described as follows: Antibacterial activity against Staphylococcus aureus infected in BALB/c mouse model of superficial skin infection and biofilm formation assessed as reduction in bacterial load in skin at 40 mg/kg applied topically once daily for 4 days and measured 18 hrs after last dose by FEI field emission scanning electron microscopy relative to un-treated control. The class given is functional, organism-based. An outline of the steps:
(§5)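 Female BALB/c mice (6–8 weeks, 18–22 g) made neutropenic with cyclophosphamide i.p. (150 mg/kg, then 100 mg/kg 3 days later), anesthetized, backs shaved, wounded and infected with MRSA ATCC 33591. After 24 h biofilm formation, 40 mg/kg applied topically to wound once daily for 4 days (n = 5/group; untreated control). Skin collected 18 h after last dose for CFU/g; portions formalin-fixed for SEM.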

For series [14], the system named is Staphylococcus aureus. The series is described as follows: Antibacterial activity against Staphylococcus aureus infected in BALB/c mouse model of superficial skin infection and biofilm formation assessed as reduction in bacterial load in skin at 40 mg/kg applied topically once daily for 4 days and measured 18 hrs after last dose. Format: functional. An outline of the steps: as §5

Series [15] in a line: Toxicity in HEK293 cells assessed as induction of cell death at 64 ug/ml incubated for 24 hrs by calcein AM and propidium iodide dye based fluorescence microscopy. The following applies: human, hek293, 24 h. An outline of the steps:
(§6)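 HEK 293 cells seeded ~10^4 cells/well, treated with compounds for 24 h (16, 32 or 64 µg/mL); 0.1% Triton X positive, untreated negative control. Stained with calcein AM (2 µM) and PI (4.5 µM) 15 min at 37 °C, 5% CO2; imaged by fluorescence microscopy, 20X objective.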

A short description of series [16]: Toxicity in HEK293 cells assessed as cell density level at 16 ug/ml incubated for 24 hrs by calcein AM and propidium iodide dye based fluorescence microscopy. The following applies: human, hek293, 24 h. An outline of the steps:
as §6

Series [17] in a line: Toxicity in HEK293 cells assessed as partial induction of cell death at 32 ug/ml incubated for 24 hrs by calcein AM and propidium iodide dye based fluorescence microscopy. To be noted: human, hek293, 24 h. An outline of the steps:
as §6

Calls of active or inactive are those of the source.

On to `CCCCCCCCNC(=O)C[N+](C)(C)CCCCCCCCCCCC[N+](C)(C)CC(=O)NCCCCCCCC.[Br-].[Br-]`, for which the HC50 at 1 h in series [1] was 65 µg/mL. Further, the figures for the MIC in series [2], in [3] and in series [4] were 1 µg/mL, 1 µg/mL and 2 µg/mL, respectively.
For the molecule `CCCCCCNC(=O)C[N+](C)(C)CCCCCC[N+](C)(C)CC(=O)NCCCCCC.[Br-].[Br-]`, in [1], the HC50 at 1 h was greater than 1000 µg/mL. Moreover, the MIC was determined as 62.5 µg/mL in series [2], 125 µg/mL in series [3] and 125 µg/mL in series [4].
With `CCCCCCCCCCCCCC[N+](C)(C)Cc1ccccc1`, the MBEC entry in series [5] and in [6] was “Active” each time.
Turning to `CCCCCCCCCCNC(=O)C[N+](C)(C)CCCCCCCCCCCC[N+](C)(C)CC(=O)NCCCCCCCCCC.[Br-].[Br-]`, the HC50 at 1 h in series [1] is 50 µg/mL. Also, the figures for the MIC in [2], in series [3] and in [4] were 31 µg/mL, 62 µg/mL and 500 µg/mL, respectively.
Turning to “N,N,N-trimethylhexadecan-1-aminium bromide”, the MBEC entry in series [5] and in series [6] was “Active” throughout.
With `CCCCCCCCNC(=O)C[N+](C)(C)CCCCCCCCCC[N+](C)(C)CC(=O)NCCCCCCCC.[Br-].[Br-]`, the HC50 at 1 h in series [1] came to 100 µg/mL. Moreover, the MIC in series [2] was 1 µg/mL; in series [3], 2 µg/mL; in [4], 1 µg/mL.
`CCCCCCCCNC(=O)C[N+](C)(C)CCCCCC[N+](C)(C)CC(=O)NCCCCCCCC.[Br-].[Br-]`: the Selectivity Index in series [7] turned out to be 50; in series [11], 150. The result in series [8], in series [9], in [10] and in series [12] was Active. Also, in series [1], the HC50 at 1 h amounted to 300 µg/mL. Besides, the MIC in series [2] was 2 µg/mL; in [3], 4 µg/mL; in series [4], 6 µg/mL.
Consider `CCCCCCCCCCNC(=O)C[N+](C)(C)CCCCCC[N+](C)(C)CC(=O)NCCCCCCCCCC.[Br-].[Br-]`, for which the HC50 at 1 h in series [1] amounted to 58 µg/mL. Besides, the MIC in series [2], in [3] and in [4] was 2 µg/mL each time.
In the case of `CCCCCCCCCCNC(=O)C[N+](C)(C)CCCCCCCCCC[N+](C)(C)CC(=O)NCCCCCCCCCC.[Br-].[Br-]`, the HC50 at 1 h in [1] is 55 µg/mL. Further, the MIC is 4 µg/mL in [2], 4 µg/mL in series [3] and 8 µg/mL in series [4].
For `CCCCCCCCCCNC(=O)C[N+](C)(C)CC[N+](C)(C)CC(=O)NCCCCCCCCCC.[Br-].[Br-]`, the values for the Selectivity Index in [7] and in series [11] were 16 and 32, respectively. Further, the result in series [8], in series [9], in series [10] and in series [12] was Active. Besides, the HC50 at 1 h in series [1] turned out to be 65 µg/mL. Moreover, the MIC worked out at 2 µg/mL in [2], 2 µg/mL in [3] and 4 µg/mL in series [4].
Consider `CCCCCCCCCCNC(=O)C[N+](C)(C)CCCCCCCC[N+](C)(C)CC(=O)NCCCCCCCCCC.[Br-].[Br-]`, for which the concentration for 50% haemolysis (HC50) at 1 h in series [1] worked out at 55 µg/mL. Also, the MIC was 2 µg/mL in [2], 2 µg/mL in series [3] and 4 µg/mL in series [4].
Turning to `CCCCCCNC(=O)C[N+](C)(C)CC[N+](C)(C)CC(=O)NCCCCCC.[Br-].[Br-]`, the HC50 at 1 h in series [1] is greater than 1000 µg/mL. For the same molecule, the values for the MIC in series [2], in [3] and in [4] were 125 µg/mL, 250 µg/mL and 250 µg/mL, respectively.
In turn, `CCCCCCNC(=O)C[N+](C)(C)CCCC[N+](C)(C)CC(=O)NCCCCCC.[Br-].[Br-]` displayed an HC50 at 1 h in [1] greater than 1000 µg/mL. In addition, the MIC in series [2] came to 62.5 µg/mL; in series [3], 125 µg/mL; in series [4], 125 µg/mL.
For the molecule `CCCCCCCCNC(=O)C[N+](C)(C)CCCC[N+](C)(C)CC(=O)NCCCCCCCC.[Br-].[Br-]`, the HC50 at 1 h in [1] came out at 310 µg/mL. Further, the MIC is 2 µg/mL in series [2], 3.9 µg/mL in [3] and 8 µg/mL in [4].
In [1], `CCCCCCCCNC(=O)C[N+](C)(C)CC[N+](C)(C)CC(=O)NCCCCCCCC.[Br-].[Br-]` displayed an HC50 at 1 h of 350 µg/mL. Further, the MIC in series [2] stood at 2 µg/mL; in series [3] it was 3.9 µg/mL; in [4], 8 µg/mL.
In the case of `CCCCCCNC(=O)C[N+](C)(C)CCCCCCCC[N+](C)(C)CC(=O)NCCCCCC.[Br-].[Br-]`, the HC50 at 1 h in series [1] was greater than 1000 µg/mL. Besides, the minimum inhibitory concentration (MIC) in series [2] stood at 16 µg/mL; in series [3], 31 µg/mL; in [4], 31 µg/mL.
Take `CCCCCCCCCC[N+](C)(C)CCCCCCCCCC`: the MBEC result in [5] and in series [6] was “Active” in each case.
Turning to `CC(=O)O[C@H]1C[C@@]2(C)[C@@H](C[C@@H](O)[C@H]3[C@@]4(C)CC[C@@H](O)[C@@H](C)[C@@H]4CC[C@@]32C)/C1=C(\CCC=C(C)C)C(=O)O` [FUSIDIC ACID], the result in series [13] was Active. In addition, in series [14], the Activity amounted to 2.2 log10CFU/g.
As to `CCCCCCCCNC(=O)C[N+](C)(C)CCCCCCCC[N+](C)(C)CC(=O)NCCCCCCCC.[Br-].[Br-]`, the Selectivity Index in [7] stood at 106; in series [11], 182. Moreover, the Activity entry in series [15], in series [16] and in series [17] was “Toxic” in each case. In addition, the result in series [8], in series [9], in [10] and in series [12] was Active. The same molecule registered a concentration for 50% haemolysis (HC50) at 1 h in [1] of 212 µg/mL. Also, the minimal inhibitory concentration (MIC) turned out to be 1 µg/mL in series [2], 2 µg/mL in [3] and 2 µg/mL in series [4].
In the case of `CCCCCCNC(=O)C[N+](C)(C)CCCCCCCCCC[N+](C)(C)CC(=O)NCCCCCC.[Br-].[Br-]`, the values for the Selectivity Index in [7] and in series [11] were 207 and 310, respectively. Besides, the result in series [8], in series [9], in series [10] and in series [12] was Active. Moreover, the HC50 at 1 h in series [1] was greater than 1000 µg/mL. For the same molecule, the values for the MIC in series [2], in [3] and in series [4] were 4 µg/mL, 4 µg/mL and 6 µg/mL, respectively.

As usually defined, the HC50 is the concentration giving 50% haemolysis. Higher therefore signals less damage to red cells. What is called MIC is the smallest concentration in the dilution series that meets the test's criterion for growth inhibition. Higher therefore signals a less susceptible organism.
